What was measured:
B16-F10 [1] = assay: Cytotoxicity against mouse B16F10 cells assessed as reduction in cell viability after 72 hrs by MTT assay; type: functional, cell-based; settings: B16-F10, 72 h
Outline: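 Cells exposed to compound for 72 h and viability read by MTT; IC50 from three independent experiments.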

B16-F10 [2] = assay: Induction of apoptosis in mouse B16F10 cells assessed as early apoptotic cells at 500 nM incubated for 48 hrs by Annexin V-FITC/PI staining based flow cytometry (reference value: 3.52%); type: functional
A-375 [3] = assay: Induction of apoptosis in human A-375 cells assessed as early apoptotic cells at 500 nM incubated for 48 hrs by Annexin V-FITC/PI staining based flow cytometry (reference value: 2.82%); type: functional
A-375 [4] = assay: Induction of apoptosis in human A-375 cells assessed as late apoptotic cells at 250 nM incubated for 48 hrs by Annexin V-FITC/PI staining based flow cytometry (reference value: 3.28%); type: functional
A-375 [5] = assay: Induction of apoptosis in human A-375 cells assessed as late apoptotic cells at 500 nM incubated for 48 hrs by Annexin V-FITC/PI staining based flow cytometry (reference value: 3.28%); type: functional

Structure (SMILES): CN(C)C(=O)c1cc2cnc(Nc3ccc(C(=O)NCCCCCCNc4cccc5c4C(=O)N(C4CCC(=O)NC4=O)C5=O)cc3)nc2n1C1CCCC1 (stereo not given)
- IC50 (B16-F10 [1]): 97.6 nM
- Activity (B16-F10 [2]): 93.6%
- Activity (A-375 [3]): 9.59%
- Activity (A-375 [4]): 3.78%
- Activity (A-375 [5]): 5.1%

— ChEMBL document CHEMBL4732105, “First orally bioavailable prodrug of proteolysis targeting chimera (PROTAC) degrades cyclin-dependent kinases 2/4/6 in vivo” (Eur J Med Chem, 2021)
